Our source for the IC50 values is ChEMBL document CHEMBL1150385, “Synthesis and evaluation of [2-(4-quinolyloxy)phenyl]methanone derivatives: novel selective inhibitors of transforming growth factor-beta kinase” (J Med Chem, 2008).

A short description of assay [1]: Inhibition of TGF-beta expressed in human A549 cells assessed as luciferase activity after 4 hrs by Smad2/3 reporter assay. It counts as cell-based. In a few lines: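 A549 human lung epithelial cells stably carrying a luciferase reporter driven by four tandem Smad2/3 binding sequences (p(SBE)4-Luc); cells given test compound together with TGF-β1 (2 ng/ml), cultured 4 h, then luciferase activity read by chemiluminescence (Steady Glo); IC50 values reported.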
A general note: In a reporter assay the amount or activity of a reporter protein is the signal.

The target of another assay is T1, TGF-beta receptor type-1 (Homo sapiens, UniProt P36897).
T1 sequence (P36897 whole entry): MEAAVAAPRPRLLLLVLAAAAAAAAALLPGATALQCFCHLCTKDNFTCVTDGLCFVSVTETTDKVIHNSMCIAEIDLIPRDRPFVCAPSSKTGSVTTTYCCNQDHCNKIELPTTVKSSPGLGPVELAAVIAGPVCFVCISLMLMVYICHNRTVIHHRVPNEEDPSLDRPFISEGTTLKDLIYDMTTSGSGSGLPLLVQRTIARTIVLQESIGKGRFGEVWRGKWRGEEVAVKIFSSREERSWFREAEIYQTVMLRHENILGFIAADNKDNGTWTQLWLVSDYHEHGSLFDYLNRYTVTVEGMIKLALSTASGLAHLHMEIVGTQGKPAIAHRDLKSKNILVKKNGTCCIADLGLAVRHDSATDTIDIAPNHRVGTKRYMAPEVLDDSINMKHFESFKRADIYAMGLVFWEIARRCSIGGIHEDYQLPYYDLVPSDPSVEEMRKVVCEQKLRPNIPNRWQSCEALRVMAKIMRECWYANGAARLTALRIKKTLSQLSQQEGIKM
Kind of assay: Inhibition of ALK5 by filter binding assay.

Assay [2] addresses Proto-oncogene tyrosine-protein kinase Src (Homo sapiens, UniProt P12931). The experiment in a line: Inhibition of c-Src.
The nature of assay [3]: Inhibition of TGF-beta mediated Smad2 phosphorylation in human A549 cells after 30 mins by Western blot. Format: cell-based. Conditions: A549, 0.5 h.

Structures are written as SMILES.

Chain of Proto-oncogene tyrosine-protein kinase Src (P12931 2-536 limits assumed): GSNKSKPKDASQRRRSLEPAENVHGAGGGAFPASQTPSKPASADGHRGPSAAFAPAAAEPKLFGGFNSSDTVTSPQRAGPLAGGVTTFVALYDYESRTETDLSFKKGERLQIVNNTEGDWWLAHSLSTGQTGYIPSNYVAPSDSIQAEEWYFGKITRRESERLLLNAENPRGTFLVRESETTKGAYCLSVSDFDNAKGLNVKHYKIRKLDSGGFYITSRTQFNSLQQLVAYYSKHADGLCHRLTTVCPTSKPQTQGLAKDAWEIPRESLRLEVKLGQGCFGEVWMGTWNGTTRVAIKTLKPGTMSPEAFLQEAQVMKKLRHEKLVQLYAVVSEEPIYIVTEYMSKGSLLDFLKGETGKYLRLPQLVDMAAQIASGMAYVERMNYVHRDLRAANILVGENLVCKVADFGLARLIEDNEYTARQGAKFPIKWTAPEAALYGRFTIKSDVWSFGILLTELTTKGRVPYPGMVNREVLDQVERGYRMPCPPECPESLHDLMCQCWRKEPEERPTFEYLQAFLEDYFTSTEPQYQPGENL

As usually defined, the IC50 is the concentration that inhibits the measured activity by half. Consider `COc1cc2nccc(Oc3ccc(F)cc3C(C)=O)c2cc1OC`, for which, in assay [1], the IC50 came to 3800 nM.

For `CCc1ccc(Oc2ccnc3cc(OC)c(OC)cc23)c(C(C)=O)c1`, the IC50 in assay [1] was 830 nM.

As to `CCCCc1ccc(Oc2ccnc3cc(OC)c(OC)cc23)c(C(C)=O)c1`, the IC50 in assay [1] was 2200 nM.

On to `CCOc1ccc(Oc2ccnc3cc(OC)c(OC)cc23)c(C(C)=O)c1`, for which, in assay [1], the IC50 stood at 5600 nM.

Regarding `COc1cc2nccc(Oc3ccc(C)cc3C(=O)c3ccno3)c2cc1OC`, the half-maximal inhibitory concentration (IC50) in assay [1] is 2500 nM.

In the case of `COc1cc2nccc(Oc3cc(C)ccc3C(C)=O)c2cc1OC`, in assay [1], the IC50 was 5500 nM.

As for `CCCc1ccc(Oc2ccnc3cc(OC)c(OC)cc23)c(C(C)=O)c1`, in assay [1], the IC50 amounted to 540 nM.

As for `COc1ccc(Oc2ccnc3cc(OC)c(OC)cc23)c(C(C)=O)c1`, the IC50 in assay [1] stood at 590 nM.

In the case of `COc1cc2nccc(Oc3ccc(Br)cc3C(=O)c3ccccc3)c2cc1OC`, the IC50 in assay [1] was 3200 nM.

With `COc1cc2nccc(Oc3cc(C)c(C)cc3C(=O)c3ccccc3)c2cc1OC`, the IC50 in assay [1] was 1400 nM.

Regarding `COc1cc2nccc(Oc3ccc(C)cc3C=O)c2cc1OC`, the IC50 in assay [1] was more than 10000 nM.

As to `COc1cc2nccc(Oc3cc(C)c(Cl)cc3C(=O)c3ccccc3)c2cc1OC`, the IC50 in assay [1] came to 2100 nM.

With `COc1cc2nccc(Oc3ccc(C)cc3C(=O)c3ccccc3)c2cc1OC`, the IC50 on TGF-beta receptor type-1 was 2700 nM; in assay [2] it was 1700 nM; in assay [1] it was 640 nM; in assay [3] it was 500 nM.

Turning to `COc1cc2nccc(Oc3ccc(C)cc3C(=O)c3ccc(C(C)(C)C)cc3)c2cc1OC`, the IC50 in assay [1] worked out at 8500 nM.

Consider `COc1cc2nccc(Oc3cc(C)c(Cl)cc3C(C)=O)c2cc1OC`, for which, in assay [1], the half-inhibitory concentration (IC50) was 420 nM.

In the case of `COc1cc(Oc2ccnc3cc(OC)c(OC)cc23)c(C(C)=O)cc1OC`, the IC50 in assay [1] is more than 10000 nM.

With `CCCOc1ccc(Oc2ccnc3cc(OC)c(OC)cc23)c(C(C)=O)c1`, the IC50 in assay [1] is more than 10000 nM.

For `CCC(=O)c1cc(OC)ccc1Oc1ccnc2cc(OC)c(OC)cc12`, the IC50 in assay [1] worked out at 1100 nM.

With `CCC(=O)c1cc(C)ccc1Oc1ccnc2cc(OC)c(OC)cc12`, in assay [1], the IC50 was 620 nM.

For the compound `COc1cc2nccc(Oc3ccc(Cl)cc3C(=O)c3ccccc3)c2cc1OC`, the IC50 in assay [1] is 2700 nM.

In the case of `COc1cc2nccc(Oc3ccc(C)cc3C(=O)C3CCCC3)c2cc1OC`, the IC50 in assay [1] is 2200 nM.

In the case of `COc1ccc(Oc2ccnc3cc(OC)c(OC)cc23)c(C(=O)c2ccccc2)c1`, the IC50 in assay [1] is more than 10000 nM.

As to `COc1cc2nccc(Oc3ccccc3C(C)=O)c2cc1OC`, the IC50 in assay [1] is more than 10000 nM.

Consider `COc1cc2nccc(Oc3ccc(C)cc3C(C)=O)c2cc1OC`, for which the IC50 on TGF-beta receptor type-1 is 4400 nM; in assay [2], 8400 nM; in assay [1], 2300 nM.

Turning to `COc1cc2nccc(Oc3cc(C)c(C)cc3C(C)=O)c2cc1OC`, the IC50 at TGF-beta receptor type-1 turned out to be 630 nM; in assay [2], 13000 nM; in assay [1] it was 370 nM; in assay [3], 500 nM.

In the case of `COc1cc2nccc(Oc3ccc(C)cc3C(=O)c3ccco3)c2cc1OC`, the IC50 in assay [1] was 2700 nM.

Consider `COc1ccc(C(=O)c2ccccc2)c(Oc2ccnc3cc(OC)c(OC)cc23)c1`, for which the IC50 in assay [1] was 4900 nM.

Turning to `COc1cc2nccc(Oc3ccccc3C(=O)c3ccccc3)c2cc1OC`, the IC50 at TGF-beta receptor type-1 worked out at 16000 nM; in assay [2] it was 4500 nM; in assay [1], 4700 nM.

Regarding `CCC(=O)c1ccc(OC)cc1Oc1ccnc2cc(OC)c(OC)cc12`, the IC50 in assay [1] stood at 1800 nM.

Turning to `COc1cc2nccc(Oc3ccc(C)cc3C(=O)N3CCCCC3)c2cc1OC`, in assay [1], the IC50 was more than 10000 nM.

Regarding `COc1ccc(C(C)=O)c(Oc2ccnc3cc(OC)c(OC)cc23)c1`, the IC50 in assay [1] stood at 8800 nM.
